pIC50: −log10 of the molar value.
Key:
[1] = Therapeutic index (TI) value as ratio of lethal dose (LD50) to the inhibitory concentration (IC50); format: cell-based; settings: human, KB cells; read-out: TI
KB = assay: Lethal dose required to inhibit the growth of human KB (nasopharyngeal carcinoma) cell line; format: functional; settings: read-out: LD50 (the source's name)
[2] = In vitro inhibitory concentration against the growth of Toxoplasma gondii in human foreskin fibroblast monolayer cells (HFF cells); format: functional, cell-based
Outline: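 T. gondii 2F clone tachyzoites expressing β-galactosidase, kept in HFF in DMEM with 10% FBS, 2 mM glutamine and 1 mM pyruvate. Confluent HFF monolayers were given serially diluted drug in medium, then 10^4 filtered, needle-passed tachyzoites/mL, and held 48 h at 37 °C. Cells were lysed at 50 °C, and CPRG turnover was read at 570 nm. IC50 came from a hyperbolic fit of % inhibition against concentration.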

HFF = assay: Inhibitory concentration against the growth of Toxoplasma gondii overexpressing FPPS enzyme in human foreskin fibroblast monolayer cells; (control = 0.29 uM); format: functional, cell-based
Outline: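 FPPS-overexpressing T. gondii line: 2F clone tachyzoites (beta-galactosidase) electroporated with 50 µg ptubTgFPPS-FLAG/sagCAT. Stable lines were selected with 20 µM chloramphenicol and cloned by limiting dilution, giving 4-5-fold more FPPS by Western blot. Assay: compounds serially diluted in medium on confluent HFF; 10^4 tachyzoites/mL (filtered 3 µm, needle-passed); 48 h at 37 °C. Lysis, then CPRG read at 570 nm; IC50 from rectangular hyperbolic fit of % inhibition.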

Row | SMILES | selectivity ratio [1] | CC50 (KB) [µM] | pIC50 [2] | pIC50 (HFF)
1 | O=P(O)(O)C(Nc1ccccn1)P(=O)(O)O | 10.4 | 465 | 4.35 | –
2 | O=C1C(O)=C([C@H]2CC[C@H](c3ccc(Cl)cc3)CC2)C(=O)c2ccccc21 [ATOVAQUONE] | – | – | – | 6.55
3 | Cc1csc(NC(P(=O)(O)O)P(=O)(O)O)n1 | – | – | 4.51 | –
4 | O=P(O)(O)C(Nc1nccc2ccccc12)P(=O)(O)O | 32.2 | 673 | 4.68 | –
5 | O=P(O)(O)C(O)(CCc1cccnc1)P(=O)(O)O | > 5.46 | > 804 | 3.83 | –
6 | O=P(O)(O)C(O)(Cc1cccc2ccccc12)P(=O)(O)O | – | – | 4.16 | –
7 | NCCC(O)(P(=O)(O)O)P(=O)(O)O [PAMIDRONIC ACID] | 4.11 | 156 | 4.42 | –
8 | CN(Cc1ccccc1)C(P(=O)(O)O)P(=O)(O)O | – | – | 4.12 | –
9 | O=P(O)(O)C(N1CCCCCC1)P(=O)(O)O [N-(HEXAMETHYLENEIMINO)METHYLENEBISPHOSPHONIC ACID] | > 12.2 | > 1100 | 4.05 | –
10 | O=P(O)(O)C(Nc1cccc(Cc2ccccc2)c1)P(=O)(O)O | – | – | 4.25 | –
11 | CCCCN(CC)C(P(=O)(O)O)P(=O)(O)O [(BUTYL(ETHYL)AMINO)METHYLENEDIPHOSPHONIC ACID] | > 7.99 | > 1060 | 3.88 | –
12 | CCc1cccc(NC(P(=O)(O)O)P(=O)(O)O)n1 | – | – | 3.66 | –
13 | CCC(C)CNC(P(=O)(O)O)P(=O)(O)O (stereo unspecified) | 10.8 | 394 | 4.44 | –
14 | CCCCNC(P(=O)(O)O)P(=O)(O)O [(BUTYLAMINO)METHYLENEDIPHOSPHONIC ACID] | 2.78 | 212 | 4.12 | –
15 | O=P(O)(O)C(N1CCCCC1)P(=O)(O)O | > 21.9 | > 1120 | 4.29 | –
16 | O=P(O)(O)C(NC1CCCCCCC1)P(=O)(O)O [(CYCLOOCTYLAMINO)METHYLENEDIPHOSPHONIC ACID] | 8.19 | 354 | 4.36 | –
17 | O=P(O)(O)C(O)(Cc1cnc2ccccn12)P(=O)(O)O [MINODRONIC ACID] | – | – | 5.73 | –
18 | CCCCCCCC(O)(P(=O)(O)O)P(=O)(O)O | 21.9 | 302 | 4.86 | –
19 | CC(C)c1cccc(NC(P(=O)(O)O)P(=O)(O)O)c1 | – | – | 3.79 | –

Row | SMILES | selectivity ratio [1] | CC50 (KB) [µM] | pIC50 [2] | pIC50 (HFF)
20 | Cc1ccnc(NC(P(=O)(O)O)P(=O)(O)O)c1 | 2.32 | 137 | 4.23 | –
21 | O=[N+]([O-])c1cccc(CC(O)(P(=O)(O)O)P(=O)(O)O)c1 | – | – | 4.32 | –
22 | Cc1cccc(CC(O)(P(=O)(O)O)P(=O)(O)O)c1 | – | – | 4.44 | –
23 | O=P(O)(O)C(O)(Cc1cccnc1)P(=O)(O)O [RISEDRONIC ACID] | 106 | 255 | 5.62 | –
24 | O=P(O)(O)C(NC1CC1)P(=O)(O)O [(CYCLOPROPYLAMINO)METHYLENEDIPHOSPHONIC ACID] | 10.7 | 246 | 4.64 | –
25 | O=P(O)(O)C(Nc1ccc(Cl)cc1Cl)P(=O)(O)O [2,4-DICHLOROPHENYLAMINOMETHYLENEBISPHOSPHONIC ACID] | – | – | 3.81 | –
26 | O=P(O)(O)C(O)(CSc1ccncc1)P(=O)(O)O | > 10.3 | > 746 | 4.14 | –
27 | Cc1cc(C)nc(NC(P(=O)(O)O)P(=O)(O)O)c1 | 2.7 | 633 | 3.63 | –
28 | C[C@@H](NC(P(=O)(O)O)P(=O)(O)O)c1cccc2ccccc12 | – | – | 4.20 | –
29 | O=P(O)(O)C(Sc1ccccn1)P(=O)(O)O | – | – | 4.29 | –
30 | O=P(O)(O)C(O)(Cc1ccccn1)P(=O)(O)O | 1.71 | 13.9 | 5.09 | –
31 | Cc1ccnc(N(Cc2ccccc2)C(P(=O)(O)O)P(=O)(O)O)c1 | – | – | 3.65 | –
32 | O=P(O)(O)C(N1CCSCC1)P(=O)(O)O [THIOMORPHOLINOMETHYLENEDIPHOSPHONIC ACID] | > 6.73 | > 1080 | 3.79 | –
33 | NCCCC(O)(P(=O)(O)O)P(=O)(O)O [ALENDRONIC ACID] | – | – | 3.96 | –
34 | Nc1ccc(CC(O)(P(=O)(O)O)P(=O)(O)O)cc1 | 2.71 | 218 | 4.10 | –
35 | CCCNC(P(=O)(O)O)P(=O)(O)O [(PROPYLAMINO)METHYLENEDIPHOSPHONIC ACID] | 7.21 | 499 | 4.16 | –
36 | NCCCCC(O)(P(=O)(O)O)P(=O)(O)O | 0.72 | 91 | 3.90 | –
37 | CCCCCN(C)CCC(O)(P(=O)(O)O)P(=O)(O)O [IBANDRONIC ACID] | 0.19 | 10.4 | 4.26 | –
38 | CCCCC(O)(P(=O)(O)O)P(=O)(O)O | > 6.95 | > 1040 | 3.82 | –

Row | SMILES | selectivity ratio [1] | CC50 (KB) [µM] | pIC50 [2] | pIC50 (HFF)
39 | C[C@H](NC(P(=O)(O)O)P(=O)(O)O)c1cccc2ccccc12 | – | – | 4.26 | –
40 | O=P(O)(O)C(NC1CCCC1)P(=O)(O)O [(CYCLOPENTYLAMINO)METHYLENEDIPHOSPHONIC ACID] | 9.19 | 629 | 4.16 | –
41 | O=P(O)(O)C(NC1CCCCCC1)P(=O)(O)O [INCADRONIC ACID] | 4.19 | 166 | 4.40 | –
42 | CC(C)CCNC(P(=O)(O)O)P(=O)(O)O [(ISOPENTYLAMINO)METHYLENEDIPHOSPHONIC ACID] | 3.56 | 480 | 3.87 | –
43 | O=P(O)(O)C(Nc1ccnc(O)c1)P(=O)(O)O | 14.8 | 257 | 4.76 | –
44 | O=P(O)(O)C(Nc1cccnc1)P(=O)(O)O | 18.6 | 782 | 4.38 | –
45 | CCC(C)NC(P(=O)(O)O)P(=O)(O)O (stereo unspecified) | – | – | 3.78 | –
46 | O=P(O)(O)C(O)(Cn1cnc2ccccc21)P(=O)(O)O | – | – | 5.35 | –
47 | NCCCCCC(O)(P(=O)(O)O)P(=O)(O)O [NERIDRONIC ACID] | 11.4 | 680 | 4.22 | –
48 | CCCCCCC(O)(P(=O)(O)O)P(=O)(O)O | 4.23 | 107 | 4.60 | –
49 | O=P(O)(O)C(NC1CCC1)P(=O)(O)O [(CYCLOBUTYLAMINO)METHYLENEDIPHOSPHONIC ACID] | 2.15 | 260 | 3.92 | –
50 | O=P(O)(O)C(O)(Cc1ccncc1)P(=O)(O)O | 48.9 | 171 | 5.46 | –
51 | Cc1cccnc1NC(P(=O)(O)O)P(=O)(O)O | 4.02 | 179 | 4.35 | –
52 | CC(C)(C)c1cccc(NC(P(=O)(O)O)P(=O)(O)O)c1 | – | – | 3.81 | –
53 | O=P(O)(O)C(O)(Cc1ccccc1)P(=O)(O)O | > 10.3 | > 931 | 4.04 | –
54 | CCCCCCCCCNC(P(=O)(O)O)P(=O)(O)O [(NONYLAMINO)METHYLENEDIPHOSPHONIC ACID] | > 103 | > 919 | 5.05 | –
55 | O=P(O)(O)C(N(C1CCCCC1)C1CCCCC1)P(=O)(O)O [(DICYCLOHEXYLAMINO)METHYLENEDIPHOSPHONIC ACID] | > 20.1 | > 844 | 4.38 | –
56 | O=P(O)(O)C(O)(CC1=NC=NC1)P(=O)(O)O | 6.12 | 41 | 5.17 | –
57 | CC1CCCCN1C(P(=O)(O)O)P(=O)(O)O (stereo unspecified) | – | – | 3.88 | –

Reference: ChEMBL document CHEMBL1143625, “Bisphosphonate inhibitors of Toxoplasma gondi growth: in vitro, QSAR, and in vivo investigations” (J Med Chem, 2005)
